Laboratory results reported in the array DNA melting data of Ke et al. (doi:10.1101/2024.01.08.574731).

How the values were obtained:
[1] = folding enthalpy; higher = less favourable; fluorescence melt of hairpins on a sequencing array, two-state fit; settings: sodium 0.088 M
Procedure, shortened: (§1)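 In 50 mM Na-HEPES pH 8.0 containing 25 mM NaCl, hairpins from the library on a sequenced MiSeq flow cell were imaged for Cy3 fluorescence at 2.5 °C steps up to 60 °C, with Cy3 and quencher oligos annealed. After normalisation to pre-quench Cy3 and to control constructs, two-state fits with bootstrapping gave melting temperature and folding enthalpy. Four replicates were combined by inverse-variance weighting, and fitted temperatures were shifted up by 9.35 °C to match UV melts.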

[2] = melting temperature; fluorescence melt of hairpins on a sequencing array, two-state fit, raised by 9.35 °C to match UV melts; settings: sodium 0.088 M
Procedure, shortened: as §1

Row | Sequence | folding enthalpy [1] | Tm [2]
1 | GTCGGGACGAAAGTCGAC (((..(((....)))))) | -18.9 kcal/mol | 47.5 °C
2 | GTCGGGCGAAAGCCGAC (((.(((....)))))) | -23 kcal/mol | 68.6 °C
3 | GTCGGGGCGAAAGCCGAC (((..(((....)))))) | -17.2 kcal/mol | 56.9 °C
4 | GTCGGGGGAAACCCTGAC (((.(((....))).))) | -53.6 kcal/mol | 53.4 °C
5 | GTCGGGGGAAACTCCGGC (.(((.(....).))).) | -29.9 kcal/mol | 47.2 °C
6 | GTCGGTCGAAAGACAGAC (((.(((....))).))) | -37.8 kcal/mol | 57.8 °C
7 | GTCGGTCGAAAGACGGAC (((.(((....))).))) | -34.8 kcal/mol | 59.1 °C
8 | GTCGGTGGAAACATCGAC ((((.((....)).)))) | -45.1 kcal/mol | 53.9 °C
9 | GTCGTAGGAAACTATGGC (.(.(((....))).).) | -17.8 kcal/mol | 32 °C
10 | GTCGTCCGAAAGGATGAC (((.(((....))).))) | -54.4 kcal/mol | 62.1 °C
11 | GTCGTCGAAAGACCGAC ((((((....))).))) | -23.5 kcal/mol | 50.7 °C
12 | GTCGTCGAAAGACCTGAC ((((((....)))..))) | -14.7 kcal/mol | 31.7 °C
13 | GTCGTCGAAAGACTAGAC ((((((....)))..))) | -18.4 kcal/mol | 42.5 °C
14 | GTCGTCGAAAGACTCGAC ((((((....)))..))) | -14.9 kcal/mol | 38.6 °C
15 | GTCGTCGAAAGACTGGAC ((((((....)))..))) | -20.7 kcal/mol | 39.2 °C
16 | GTCGTGGAAACACGAC ((((((....)))))) | -35.4 kcal/mol | 68.5 °C
17 | GTCGTGGGAAACCATGGC (.(.(((....))).).) | -25.6 kcal/mol | 40.6 °C
18 | GTCGTGGGAAACCGTGAC (((..((....))..))) | -25.9 kcal/mol | 36.7 °C
19 | GTCGTGGGAAACTACGAC (((((.(....).))))) | -37.3 kcal/mol | 53.9 °C
20 | GTCGTTCGAAAGAAAGAC (((.(((....))).))) | -31.2 kcal/mol | 47.8 °C
21 | GTCTAACCGAAAGGTGAC (((..(((....)))))) | -17.6 kcal/mol | 42.2 °C
22 | GTCTACCGAAAGGTCGAC (((.(((....))).))) | -33.9 kcal/mol | 48.7 °C
23 | GTCTACCGAAAGGTTGAC (((.(((....))).))) | -40.5 kcal/mol | 52.6 °C

Row | Sequence | folding enthalpy [1] | Tm [2]
24 | GTCTACGAAAGTAGGAC ((((((....))).))) | -16.5 kcal/mol | 44 °C
25 | GTCTACGAAAGTAGTGAC ((((((....)))..))) | -14.3 kcal/mol | 33.4 °C
26 | GTCTACGAAAGTATTGAC ((((((....)))..))) | -19.5 kcal/mol | 30.2 °C
27 | GTCTACGCGAAAGCGGAC (((..(((....)))))) | -12.7 kcal/mol | 41.3 °C
28 | GTCTAGCGAAAGCTCGAC (((.(((....))).))) | -28.2 kcal/mol | 50 °C
29 | GTCTAGCGAAAGCTGAC (((.(((....)))))) | -21.1 kcal/mol | 50.5 °C
30 | GTCTATCGAAAGATGGAC (((.(((....))).))) | -30.9 kcal/mol | 51.7 °C
31 | GTCTATGGAAACATAGGC (.(((((....))))).) | -30.7 kcal/mol | 44 °C
32 | GTCTCACGAAAGTGGAC (((.(((....)))))) | -20.7 kcal/mol | 47.2 °C
33 | GTCTCATCGAAAGATGAC (((..(((....)))))) | -10.9 kcal/mol | 35.4 °C
34 | GTCTCCCCGAAAGGGGAC (((..(((....)))))) | -7.01 kcal/mol | 37.8 °C
35 | GTCTCCGAAAGGATAGAC ((((((....)))..))) | -23.8 kcal/mol | 41 °C
36 | GTCTCCGGAAACGAAGAC ((((.((....)).)))) | -25.9 kcal/mol | 41.9 °C
37 | GTCTCCGGAAACGGGGAC (((.(((....))).))) | -41.1 kcal/mol | 57.7 °C
38 | GTCTCGGGAAACTGAGGC (.(((.(....).))).) | -30.8 kcal/mol | 38.8 °C
39 | GTCTCTGGAAACAGGGAC (((.(((....))).))) | -27.4 kcal/mol | 48.9 °C
40 | GTCTCTGGAAACGGAGAC (((((.(....).))))) | -34.7 kcal/mol | 50.8 °C
41 | GTCTCTTCGAAAGAAGAC (((..(((....)))))) | -9.3 kcal/mol | 32 °C
42 | GTCTGAGGAAACTCAGGC (.(((((....))))).) | -32.2 kcal/mol | 49.5 °C
43 | GTCTGCGAAAGCAAAGAC ((((((....)))..))) | -19.1 kcal/mol | 50.1 °C
44 | GTCTGCGAAAGCAACGAC ((((((....)))..))) | -13.1 kcal/mol | 44.9 °C
45 | GTCTGCGAAAGCAAGGAC ((((((....)))..))) | -17.5 kcal/mol | 43.2 °C
46 | GTCTGCGAAAGCAATGAC ((((((....)))..))) | -16.8 kcal/mol | 39.3 °C

Row | Sequence | folding enthalpy [1] | Tm [2]
47 | GTCTGCGAAAGCACGGAC ((((((....)))..))) | -15.2 kcal/mol | 38.9 °C
48 | GTCTGCGGAAACGTGGAC (((..((....))..))) | -32.4 kcal/mol | 47.5 °C
49 | GTCTGCTCGAAAGAGGAC (((..(((....)))))) | -18.1 kcal/mol | 31.3 °C
50 | GTCTGGAAACAGAC (((((....))))) | -27.8 kcal/mol | 52.4 °C
51 | GTCTGGCGAAAGCCCGAC (((.(((....))).))) | -25.7 kcal/mol | 52.2 °C
52 | GTCTGGGGAAACCTGGAC (((..((....))..))) | -23.9 kcal/mol | 41 °C
53 | GTCTGTCGAAAGACGGAC (((.(((....))).))) | -36.6 kcal/mol | 63.2 °C
54 | GTCTGTCGAAAGACTGAC (((.(((....))).))) | -39.4 kcal/mol | 54.4 °C
55 | GTCTTACCGAAAGGTGAC (((..(((....)))))) | -13.9 kcal/mol | 35.7 °C
56 | GTCTTACGAAAGTAGAC (((.(((....)))))) | -23.8 kcal/mol | 43.4 °C
57 | GTCTTAGCGAAAGCTGAC (((..(((....)))))) | -14.9 kcal/mol | 39 °C
58 | GTCTTAGGAAACTAGGAC (((.(((....))).))) | -33.8 kcal/mol | 38.4 °C
59 | GTCTTCCGAAAGGAGGAC (((.(((....))).))) | -38.2 kcal/mol | 54.5 °C
60 | GTCTTCGAAAGAAAGGAC ((((((....)))..))) | -10.7 kcal/mol | 26.7 °C
61 | GTCTTCGAAAGAAGGGAC ((((((....)))..))) | -14.1 kcal/mol | 32.9 °C
62 | GTCTTCGAAAGAATTGAC ((((((....)))..))) | -10.7 kcal/mol | 26.2 °C
63 | GTCTTCGGAAACGAAGGC (.(((((....))))).) | -32.9 kcal/mol | 53.8 °C
64 | GTCTTTACGAAAGTAGAC (((..(((....)))))) | -17.4 kcal/mol | 31.8 °C
65 | GTCTTTCGAAAGAAGGAC (((.(((....))).))) | -31.5 kcal/mol | 47.4 °C
66 | GTCTTTCGAAAGAATGAC (((.(((....))).))) | -36.6 kcal/mol | 45.2 °C
67 | GTCTTTGAAAAAAGAC ((((((....)))))) | -31.1 kcal/mol | 48 °C
68 | GTCTTTGGAAACAAAGAC (((((((....))))))) | -42.3 kcal/mol | 56.5 °C
69 | GTCTTTGGAAACAAGGAC (((.(((....))).))) | -31.1 kcal/mol | 41.5 °C

Row | Sequence | folding enthalpy [1] | Tm [2]
70 | GTCTTTGGAAACAGAGAC ((((.((....)).)))) | -26 kcal/mol | 37.3 °C
71 | GTCTTTTCGAAAGAAGAC (((..(((....)))))) | -18.7 kcal/mol | 31.6 °C
72 | GTGAAAGCGAAAGCTCAC (((..(((....)))))) | -23.9 kcal/mol | 47.6 °C
73 | GTGAACCGAAAGGTCAC (((.(((....)))))) | -27.2 kcal/mol | 54.9 °C
74 | GTGAACGAAAGTTCGCAC ((((((....)))..))) | -16.4 kcal/mol | 51.3 °C
75 | GTGAACGGAAACGTCCAC (((.(((....))).))) | -31.9 kcal/mol | 45.1 °C
76 | GTGAAGCGAAAGCTCAC (((.(((....)))))) | -26.2 kcal/mol | 56 °C
77 | GTGAAGGGAAACCTTCGC (.(((((....))))).) | -25.8 kcal/mol | 50.2 °C
78 | GTGAATGCGAAAGCACAC (((..(((....)))))) | -14.7 kcal/mol | 40.7 °C
79 | GTGAATGGAAACATTCAC (((((((....))))))) | -45.6 kcal/mol | 56.9 °C
80 | GTGAATGGAAACATTTGC (..((((....))))..) | -15.5 kcal/mol | 31.4 °C
81 | GTGAATGGAAACGTTCAC (((((.(....).))))) | -39.7 kcal/mol | 47.1 °C
82 | GTGACAGGAAACTATCAC ((((.((....)).)))) | -19.4 kcal/mol | 33.2 °C
83 | GTGACAGGAAACTGTTGC (..((((....))))..) | -20.8 kcal/mol | 37.3 °C
84 | GTGACCGAAAGGTACAC ((((((....))).))) | -19.4 kcal/mol | 49.9 °C
85 | GTGACCGAAAGGTCCCAC ((((((....)))..))) | -8.57 kcal/mol | 35.9 °C
86 | GTGACCGAAAGGTGCCAC ((((((....)))..))) | -12.1 kcal/mol | 30.2 °C
87 | GTGACGCCGAAAGGCCAC (((..(((....)))))) | -11.8 kcal/mol | 45.2 °C
88 | GTGACGGGAAACCGCCAC (((.(((....))).))) | -42.1 kcal/mol | 52.2 °C
89 | GTGACGGGAAACCGTTGC (..((((....))))..) | -17.6 kcal/mol | 45.4 °C
90 | GTGACTGGAAACGGTTAC ((.((.(....).)).)) | -8.77 kcal/mol | 36.9 °C
91 | GTGAGACCGAAAGGTCAC (((..(((....)))))) | -16.1 kcal/mol | 50.4 °C
